The target in experiment [1] is T1, Transthyretin (Homo sapiens, UniProt P02766). In words: Binding affinity to recombinant human transthyretin expressed in Escherichia coli BL21 by STD-NMR spectroscopic method. Put shortly: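 Human recombinant WT TTR expressed in E. coli, purified by ion exchange then preparative gel electrophoresis. On-resonance at aliphatic region (δ −0.2 to 0.16 ppm), off-resonance δ 100 ppm. Saturation by 20 ms PC9 pulse train, 2 s total, 600 MHz.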

The target in experiment [2] is T1, Transthyretin. Description: Binding affinity to recombinant human transthyretin expressed in Escherichia coli BL21 at 1:50 protein to ligand molar ratio by STD-NMR spectroscopic method. Summed up:
(§1)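 Human recombinant WT TTR expressed in E. coli, purified by ion exchange then preparative gel electrophoresis. Protein 20−50 μM in PBS pH 6.0, […] 1:20 to 1:50, 298−313 K, optimized per case. On-resonance at aliphatic region (δ −0.2 to 0.16 ppm), off-resonance δ 100 ppm. Saturation by 20 ms PC9 pulse train, 2 s total, 600 MHz.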

Experiment [3] deals with T1, Transthyretin. In words: Binding affinity to recombinant human transthyretin expressed in Escherichia coli BL21 at 1:20 to 1:50 […] molar ratio by STD-NMR spectroscopic method. Summed up:
as §1

Experiment [4] deals with T1, Transthyretin. Description: Binding affinity to recombinant human transthyretin expressed in Escherichia coli BL21 at 1:4 protein to ligand molar ratio in presence of EGCG by STD-NMR spectroscopic method.
Experiment [5] addresses T1, Transthyretin. Description: Binding affinity to recombinant human transthyretin expressed in Escherichia coli BL21 at 1:45 protein to ligand molar ratio in presence of IDIF by STD-NMR spectroscopic method.
The target in experiment [6] is T1, Transthyretin. In words: Binding affinity to recombinant human transthyretin expressed in Escherichia coli BL21 at 1:45 protein to ligand molar ratio in presence of EGCG by STD-NMR spectroscopic method.
In experiment [7] the target is T1, Transthyretin. Description: Binding affinity to recombinant human transthyretin expressed in Escherichia coli BL21 at 1:45 protein to ligand molar ratio by STD-NMR spectroscopic method. Put shortly:
as §1

Active and inactive are the calls of the source. The calls are words filed in the database; no cut-off is given here.

A word on the Kd: it is the free concentration of one partner at which half of the binding sites on the other are occupied at equilibrium, for simple one-to-one binding.

Take `O=C(O[C@@H]1Cc2c(O)cc(O)cc2O[C@@H]1c1cc(O)c(O)c(O)c1)c1cc(O)c(O)c(O)c1` [EPIGALOCATECHIN GALLATE]: the Kd at Transthyretin [1] came out at 400 nM. Also, the result at Transthyretin [2] was Active.

As for `CN(C)C[C@H](O)[C@@H](O)[C@H](O)[C@H](O)CO.O=C(O)c1cc(-c2ccc(F)cc2F)cc(I)c1O`, the result at Transthyretin [3] and at Transthyretin [4] was Active.

In the case of `CC(C)C[C@H](NC(=O)[C@H](CCCCN)NC(=O)[C@H](CCC(N)=O)NC(=O)[C@H](Cc1cnc[nH]1)NC(=O)[C@H](Cc1cnc[nH]1)NC(=O)[C@@H](N)C(C)C)C(=O)N[C@H](C(=O)N[C@@H](Cc1ccccc1)C(=O)N[C@@H](Cc1ccccc1)C(=O)N[C@@H](C)C(=O)N[C@@H](CCC(=O)O)C(=O)N[C@@H](CC(=O)O)C(=O)N[C@H](C(=O)NCC(=O)N[C@@H](CO)C(=O)N[C@@H](CC(N)=O)C(=O)N[C@@H](CCCCN)C(=O)O)C(C)C)C(C)C`, the outcome on Transthyretin [5] and at Transthyretin [7] was Active. The outcome on Transthyretin [6] was inactive.

Consider `C[C@H](NC(=O)[C@@H](N)CC(=O)O)C(=O)N[C@@H](CCC(=O)O)C(=O)N[C@@H](Cc1ccccc1)C(=O)N[C@@H](CCCNC(=N)N)C(=O)N[C@@H](Cc1cnc[nH]1)C(=O)N[C@@H](CC(=O)O)C(=O)N[C@@H](CO)C(=O)NCC(=O)N[C@@H](Cc1ccc(O)cc1)C(=O)N[C@@H](CCC(=O)O)C(=O)O`, for which, on Transthyretin [3], the outcome was inactive.

With `CN(C)C[C@H](O)[C@@H](O)[C@H](O)[C@H](O)CO.O=C(O)c1cc(-c2ccc(F)cc2F)ccc1O`, at Transthyretin [3], the result was Active.

Take H-YEVHHQKLVFF-OH: the result on Transthyretin [3] was inactive.

The values are drawn from ChEMBL document CHEMBL4028846, “Insights on the Interaction between Transthyretin and Aβ in Solution. A Saturation Transfer Difference (STD) NMR Analysis of the Role of Iododiflunisal” (J Med Chem, 2017).
